The nature of this series: Toxicity liver stage against HepG2, at 10uM. It is filed as cell-based. Also on record: test concentration 10 uM, cell line HepG2-A16-CD81EGFP. As to conditions: human, HepG2-A16-CD81EGFP cells; read-out: INHIBITION
An outline of the steps: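 Uninfected HepG2-A16-CD81EGFP cells, 3 × 10^3 per well, 1536-well, plated on prespotted compound at 10 μM final, parasite-free screening media added to match infected plates; puromycin 10 μM positive, DMSO 0.5% negative; run in parallel with 48 h PbLuc assay at 37 °C, 5% CO2; viability by CellTiter-Glo luminescence, normalized to controls.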

`CC(C)c1noc(-c2ccc(NCCCC3CCOC3)nc2)n1` (stereo not given): the cytotoxicity at 10 µM is -7.37%. With `O=C(N[C@@H]1CCC[C@@H](N2CCCC2)[C@@H]1O)c1cnn2cccnc12` the figure was 10.6%. For the molecule `COc1ccccc1CN1C(=O)O[C@@H]2CN(c3nc(C)cc(C)n3)C[C@@H]21`, the cytotoxicity at 10 µM was 0.819%. The figure for `Cc1ccc(F)c(OC2(C(=O)O)CCN(C(=O)C3CCCC3)CC2)c1` is 3.33%; for `CCc1cc(C(=O)N2CC[C@@H](c3ccc4c(c3)OCO4)[C@H](O)C2)[nH]n1` it is -3.87%; for `COCCN1CCC2(C1)CN(c1ncc(F)cn1)C2` it is 4.68%. With `Cc1cc(C)c2c(N3CCN(Cc4ncccc4C)CC3)ncnc2n1` the figure was 1.92%; with `O=C(c1ccnnc1)N1CCN2C[C@H](OCc3ccccn3)C[C@H]2C1`, -77.2%.

As for `COc1cccc(C(C)N2CCN(S(C)(=O)=O)CC2)c1` (stereo not given), the cytotoxicity at 10 µM was -8.42%. With `CCNS(=O)(=O)c1ccc(C)c(C(=O)N(C)Cc2ccccc2C)c1` the figure was 0.997%; with `CC[C@@]1(O)CCN(CCCOc2ccc(C(N)=O)cc2)C[C@H]1O`, -5.03%. The figure for `CCN1CCN(C(=O)Cc2ccc(S(=O)(=O)C(F)F)cc2)CC1` is -6.43%; for `CN(Cc1cnn(C)c1)C(=O)NCc1ccc2c(c1)OCCO2` it is -8.01%. With `Cn1cccc1C(O)CNC(=O)c1ccc(C(F)(F)F)cc1` (stereo not given) the figure was 2.9%. Take `Cc1cc(C)nc(Nc2cccc(C3CCCN(S(C)(=O)=O)C3)n2)n1` (stereo not given): the cytotoxicity at 10 µM is -9.62%.

For the molecule `Cc1noc(OCc2csc(C)n2)n1`, the cytotoxicity at 10 µM was -2.54%.

As to `OC(c1ccccc1)c1cn(C2CCN(Cc3nccs3)CC2)nn1` (stereo not given), the cytotoxicity at 10 µM was 7.44%. The figure for `Cc1noc2ncnc(NC(CC(C)(C)C)c3cccnc3)c12` (stereo not given) is 1.41%. With `CNC(=O)[C@@H]1[C@H]2CNCCN2C[C@H]1c1ccccc1` the figure was 3.28%; with `COc1ccc2cnn(CC(=O)NC3CCCC3)c(=O)c2c1OC`, -2.86%. With `CCN(CC)S(=O)(=O)c1ccc(CNC(=O)c2cc(C)on2)cc1` the figure was 27.4%; with `COCCNC(=O)[C@]12COC[C@H]1CN(C1CCOCC1)C2`, -109%. Regarding `Cc1cc(CN(C)C(=O)CN2CCCCCC2=O)no1`, the cytotoxicity at 10 µM came to 7.41%. The figure for `CCc1noc(CN2CCCN(C(N)=O)CC2)n1` is -4.12%. Turning to `CCC(=O)N1CCC(c2nnc(Cn3cncn3)n2C2CC2)CC1`, the cytotoxicity at 10 µM is -15.4%. The figure for `Cc1noc(C)c1C1CCCN1C(=O)CN1C(=O)OC(C)(C)C1=O` (stereo not given) is -2.57%. With `CC(C)(C(=O)N1CCC(C(N)=O)C1)c1ccccc1F` (stereo not given), the cytotoxicity at 10 µM came out at 4.68%.

On to `O=C(Nc1cc(N2CCOCC2)ncn1)c1cnccn1`, for which the cytotoxicity at 10 µM was -3.45%.

Take `COCCNC(=O)[C@@H]1CCO[C@@H]2CCN(Cc3cnn(C)c3)C[C@@H]21`: the cytotoxicity at 10 µM amounted to 0.341%. With `CN1CCOC(CN(C(=O)CCc2ccco2)c2nccs2)C1` (stereo not given), the cytotoxicity at 10 µM was -16.1%.

Regarding `Cc1noc(CNc2ccc(C(=O)N3CCCC(C)C3)cc2C)n1` (stereo not given), the cytotoxicity at 10 µM was -4.07%. With `COc1ccc2c(ccn2CCC(=O)NCc2ccc(C(=O)O)cc2)c1` the figure was 2.25%; with `CC(=O)N1CC(=O)N(c2cnn(C)c2)CC12CCN(Cc1nccs1)C2` (stereo not given), 6.03%; with `Cc1cc(-c2ccc(=O)n(CCNC(=O)C3CCCCC3)n2)c(C)o1`, -3.73%. The figure for `CCn1cnnc1C1CCN(C(=O)c2ccc3c(c2)nnn3C)CC1` is 10.9%.

`CC(O)CN1CCN(C(=O)c2ccc(Cn3cccc3)cc2)CC1` (stereo not given): the cytotoxicity at 10 µM is -5.75%. The figure for `CCn1cnnc1C1CCN(C(=O)c2ccc(Cl)s2)CC1` is -12.2%; for `COCCN1CCCC2(CCN(c3nccc4ccccc34)C2)C1=O` (stereo not given) it is -0.212%. With `CSc1ncccc1C(=O)N1CCC2(CC1)c1nc[nH]c1CCN2C` the figure was 52.6%; with `O=C(c1ccco1)N1CCN(Cc2nc(C3CC3)no2)CC1`, 5.21%.

As for `CC(C)N1CC[C@@](C)(O)[C@H](n2ccc(=O)[nH]c2=O)C1`, the cytotoxicity at 10 µM was 6.61%. With `Cc1nc(Nc2nnc(C)s2)cc(C2CCCN2C2CCCC2)n1` (stereo not given) the figure was -16.7%; with `CN1CCCN(S(=O)(=O)c2cn(C)cn2)c2cc(F)ccc21`, 6.06%. With `CC(NC(=O)CCCC(=O)c1cccs1)c1nnc2n1CCC2` (stereo not given) the figure was -10.2%; with `CN(CCOc1ccc(Br)cc1)Cc1cscn1`, 5.25%. With `O=C([C@@H]1CCO[C@@H]2CCN(CC3CC3)C[C@H]21)N1CCCCO1` the figure was 6.59%. For the molecule `Cc1cc(CN(C)C(=O)C2CCS(=O)(=O)C2)no1` (stereo not given), the cytotoxicity at 10 µM came out at 0.746%. The figure for `CC(C)Nc1nc2c(s1)C(=O)CN(CC1CC1)C2` is -10.1%; for `CC(C)S(=O)(=O)C(C)C(=O)Nc1ccc2oc(C3CC3)nc2c1` (stereo not given) it is 1.77%; for `CS(=O)(=O)N1CCCCC12CCCN(Cc1nccs1)C2` (stereo not given) it is 9.94%. The figure for `COCCN1CCN(Cc2cccc(C(=O)N(C)C)c2)CC1C` (stereo not given) is 5%; for `CCOC[C@@]12CCC[C@@H]1CN(C(=O)c1ccc(OC)cc1)C2` it is -108%; for `Cc1ccc(CNC(=O)c2cc(C)n(C)n2)o1` it is 0.25%. Take `O=S1(=O)NCC2(CCN(Cc3ccc(Cl)s3)C2)Oc2ncccc21` (stereo not given): the cytotoxicity at 10 µM was 4.65%. The figure for `CC(SCCC(=O)NC(N)=O)c1ccc(F)cc1F` (stereo not given) is 0.936%; for `CCN(C)C(=O)c1cccc(S(=O)(=O)NCCc2csc(N)n2)c1` it is -45.2%. The figure for `O=C(Cc1cccc(F)c1)NCCNCc1cccnc1` is -1.56%; for `Cc1cccc(C(=O)N2CCCn3c(CN4CCCCC4)nnc3C2)c1` it is -84%; for `CC(NCc1ccc(-c2ccc(Cl)cc2)o1)c1nnc2n1CCC2` (stereo not given) it is -2.04%.

Turning to `CCOC(=O)C1CCN(C(=O)c2cc(OCC)c3ccoc3c2)CC1`, the cytotoxicity at 10 µM stood at 34.4%. Take `CC(C)(CNC1CCCN(Cc2ccccn2)C1)CN1CCOCC1` (stereo not given): the cytotoxicity at 10 µM came to 5.91%. The figure for `CSc1ccccc1NC(=O)N1C[C@@H](N(C)C)[C@H](c2ccc(C)cc2)C1` is -12%; for `CC(C)N1CCC(N(C)c2ccnc(N(C)C)n2)CC1` it is -3.3%; for `COCCCN(Cc1ccccn1)Cc1ccnn1C1CCCCO1` (stereo not given) it is -2.66%. The figure for `Cc1nnc(NCc2cccc(OCc3ccccn3)c2)c(C#N)c1C` is 5.93%; for `CCn1cnnc1C1CCN(C(=O)c2ccc(C(=O)OC)s2)CC1` it is -8.16%; for `CC1(C)CN(CC(O)C(C)(C)C)C(=O)CN(C(=O)c2ccccc2)C1` (stereo not given) it is -6.87%. Turning to `CC(C)c1nc(CN2CCC(c3ccnn3CCO)CC2)no1`, the cytotoxicity at 10 µM was -5.71%. In the case of `Cc1cnc(CN2CCCC(c3cc(C(N)=O)[nH]n3)C2)o1` (stereo not given), the cytotoxicity at 10 µM was -9.14%. With `COCCC(=O)N1CCCC2(CCC(=O)N2CCOC)CC1` (stereo not given) the figure was 2.52%; with `Cc1cccc2c1nc1n2[C@@H](CNC(=O)c2ccncc2)COC1`, 3.04%; with `Cc1cnn(-c2cncc(C(N)=O)c2)c1`, 3.04%. The figure for `C[C@@H]1CN(Cc2ccsc2)C[C@]12CCN(Cc1cccnc1)C2=O` is 7.62%. The figure for `CC(C)(C)n1cc(CNC2CCN(C(=O)c3ccncc3)CC2)cn1` is -6.72%; for `O=C(NC1CCCN(c2ccc(OC(F)F)cc2)C1)c1cc[nH]n1` (stereo not given) it is 3.65%; for `CCS(=O)(=O)N1Cc2nccn2CC(Cn2cncn2)C1` (stereo not given) it is 7.21%. With `COCCOCC(=O)N1C[C@@H]2CC[C@H](Oc3ccccc3F)[C@@H]2C1`, the cytotoxicity at 10 µM is -1.96%.

For `CCN(CC)C(=O)CCNC(=O)Cc1nc(-c2ccco2)oc1C`, the cytotoxicity at 10 µM amounted to 26.8%.

For the molecule `Cc1cnc(C(=O)N2CCCC(Cn3cc(CC(C)C)nn3)C2)cn1` (stereo not given), the cytotoxicity at 10 µM stood at 1.33%. The figure for `CN(CCCN1CCOCC1)[C@@H]1c2ccccc2C2(CCNCC2)[C@H]1O` is -3.12%. With `CCN(c1ccc(C(=O)NCCCN2CCOCC2)cc1)S(=O)(=O)CC` the figure was 1.34%. On to `c1ccc2c(c1)CC(n1ccnc1-c1cc3n(n1)CCCNC3)CO2` (stereo not given), for which the cytotoxicity at 10 µM was -8.26%. With `O=C1COc2cc(C(=O)NS(=O)(=O)c3cccc(Cl)c3)ccc2N1` the figure was -4.01%; with `CC(=O)NCc1cc2n(n1)CCN(Cc1cccc(Cl)c1Cl)C2`, -12.8%; with `O=C1OCCN1Cc1cccc(F)c1C(F)(F)F`, 2.61%. With `Cc1nc(N[C@H]2COC[C@@H]2N2CCCCC2)c2c(C)nn(C)c2n1`, the cytotoxicity at 10 µM was -1.21%. The figure for `Cc1cnn(CCNCc2nc(-c3ccccc3Cl)no2)c1` is -9.91%; for `CC(CNC(=O)NCc1ccco1)CC1(C)OCCO1` (stereo not given) it is -7.25%.

As for `c1coc(-c2[nH]c3ncccc3c2CN2CCCOCC2)c1`, the cytotoxicity at 10 µM was -5.44%.

In the case of `CNS(=O)(=O)c1cccc(C(=O)N(C)Cc2ccsc2)c1`, the cytotoxicity at 10 µM amounted to 4.04%. Take `CCCC(=O)N1CCCN(C(=O)Nc2ccc(C)s2)CC1`: the cytotoxicity at 10 µM is -1.24%.

In the case of `O=C(NC1CCC1)[C@@H]1CCO[C@@H]2CCN(C3CCCC3)C[C@@H]21`, the cytotoxicity at 10 µM is 11.4%. In the case of `CN(Cc1c(F)cccc1Cl)C(=O)Nc1cnn(CC(N)=O)c1`, the cytotoxicity at 10 µM was -6.39%. The figure for `Oc1ccc([C@H]2Oc3cc(O)cc(O)c3C[C@@H]2O)cc1` is 4.94%; for `Cc1cc(N)nc(SC2CCCN(Cc3ccccc3)C2=O)n1` (stereo not given) it is -5.45%.

Source of the values: ChEMBL document CHEMBL4513216, “Probing the Open Global Health Chemical Diversity Library for Multistage-Active Starting Points for Next-Generation Antimalarials” (ACS Infect Dis, 2020).
